Results on 28 molecules are retold here after PubChem BioAssay AID493053 (Broad Institute, 2011).

SMILES strings stand for the structures. “And” between values parts separate entries of the source, which are not always exact repeats. Equal values may be shown once. The source made the active and inactive calls.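 Rule for the calls: active = signal falling with dose, half-maximal concentration at or below ten times the highest valid dose tested; inconclusive = flat curve with loss between 30% and 70%, or a poor fit; inactive = the rest, including flat or rising curves.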

Tested on in the first assay: not listed separately
Kind of assay: Ras-transformed BJeLR cell killing – BJeLR cells, dry powder, set 2, dose response (AID 493053). The settings on record: BJeLR fibroblasts viability, Alamar Blue fluorescence, 48 h; at 48 µM (top of the series). The gist of the method: (§1)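 Buffer or medium: DMEM and M199 growth medium with heat-inactivated fetal bovine serum; incubation: 48-h compound exposure (37 °C, 5% CO2), then ~16-h dye incubation; technique: Alamar Blue fluorescence, 544/590 nm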
Consider `CC(C)c1onc(C(=O)N2CCN(C(c3ccccc3)c3ccccc3)CC2)c1[N+](=O)[O-]`, for which the activity change, negative = viability loss is 2.95% (inactive).
As for `Cc1onc(C(=O)N2CCN(C(c3ccccc3)c3ccccc3)CC2)c1C`, the activity change, negative = viability loss was 15.3% (inactive).
On the same count and under the same terms, the result for `O=[N+]([O-])c1ccc(CN2CCN(C(c3ccccc3)c3ccccc3)CC2)o1` reads 2.87% (inactive); that for `CC(=O)Nc1c(C(=O)N2CCN(C(c3ccccc3)c3ccccc3)CC2)noc1C`, 11.2% (inactive).
Still for that read-out and setting: the result for `Cc1onc(C(=O)N2CCN(C(c3ccccn3)c3ccccn3)CC2)c1[N+](=O)[O-]` reads 9.75% (inactive); that for `Cc1ccc(C(=O)N2CCN(C(c3ccccc3)c3ccccc3)CC2)c([N+](=O)[O-])c1`, 14.9% (inactive).
Turning to `Cc1onc(C(=O)N2CCN(C(c3ccccc3)c3ccccc3)CC2)c1N`, the activity change, negative = viability loss is 10.4% (inactive).
Consider `Cc1onc(C(=O)N2CCN(C(c3ccccc3)c3ccccc3)CC2)c1NS(C)(=O)=O`, for which the activity change, negative = viability loss was 15.2% (inactive).
As to `Cc1onc(C(=O)N2CCN(C(c3ccncc3)c3ccncc3)CC2)c1[N+](=O)[O-]`, the activity change, negative = viability loss was 8.19% (inactive).
Same read-out and setting: the same measure for `Cc1onc(C(=O)N2CCN(C(c3ccccc3)c3ccccc3)CC2)c1Br`: 11.7% (inactive); for `O=C(c1noc2ccccc12)N1CCN(C(c2ccccc2)c2ccccc2)CC1`: 3.47% (inactive); for `Cc1oc(C)c(C(=O)N2CCN(C(c3ccccc3)c3ccccc3)CC2)c1C`: 12.2% (inactive).
Same read-out and setting: the result for `O=C(c1ccc([N+](=O)[O-])o1)N1CCCN(C(c2ccccc2)c2ccccc2)CC1` reads -4.17% (inactive).

Staying with this assay, now noted: BJeLR fibroblasts viability, Alamar Blue fluorescence, 48 h; at 68 µM (top of the series).
As for `Cc1onc(C(=O)NCc2ccc(F)cc2)c1[N+](=O)[O-]`, the activity change, negative = viability loss was -1.57% (inactive).
For `Cc1cc(C(=O)N2CCN(Cc3ccccc3)CC2)no1`, the activity change, negative = viability loss is 4.49% (inactive).
Take `Cc1onc(C(=O)N2CCOCC2)c1[N+](=O)[O-]`: the activity change, negative = viability loss is -1.92% (inactive).
As for `COc1ccccc1N1CCN(C(=O)c2noc(C)c2[N+](=O)[O-])CC1`, the activity change, negative = viability loss was -5.96% (inactive).
As for `CCOC(=O)N1CCN(C(=O)c2noc(C)c2[N+](=O)[O-])CC1`, the activity change, negative = viability loss is -2.12% (inactive).

For the next assay, the system named is BJeLR fibroblasts viability, Alamar Blue fluorescence, 48 h. The assay is described as above.
Settings: not given
The gist of the method:
as §1
`Cc1onc(C(=O)N2CCN(C(c3ccc(F)cc3)c3ccc(F)cc3)CC2)c1[N+](=O)[O-]`: the AC50 was 183 nM.
For the molecule `O=C(NCCNC(c1ccccc1)c1ccccc1)c1ccc([N+](=O)[O-])o1`, the AC50 is 39100 nM.
For the molecule `COc1ccc(C(c2ccc(OC)cc2)N2CCN(C(=O)c3noc(C)c3[N+](=O)[O-])CC2)cc1`, the AC50 was 1570 nM.
`O=C(c1ccc([N+](=O)[O-])o1)N1CCN(C(c2ccc(F)cc2)c2ccc(F)cc2)CC1`: the AC50 is 50800 nM.
`Cc1onc(C(=O)N2CCN(C(c3ccccc3)c3ccc(Cl)cc3)CC2)c1[N+](=O)[O-]` (stereo not drawn): the AC50 is 129 nM.
In the case of `Cc1onc(C(=O)N2CCN(C(c3ccccc3)c3ccccc3)CC2)c1[N+](=O)[O-]`, the AC50 was 2270 nM and 1030 nM.
With `Cc1onc(C(=O)N2CCN(Cc3ccccc3)CC2)c1[N+](=O)[O-]`, the AC50 was 65300 nM.
On to `Cc1onc(C(=O)N2CCN(C(c3ccc(Cl)cc3)c3ccc(Cl)cc3)CC2)c1[N+](=O)[O-]`, for which the AC50 is 71 nM.
On to `Cc1onc(C(=O)NCCNC(c2ccccc2)c2ccccc2)c1[N+](=O)[O-]`, for which the AC50 is 21600 nM.
As for `Cc1onc(C(=O)N2CCCN(C(c3ccccc3)c3ccccc3)CC2)c1[N+](=O)[O-]`, the AC50 is 773 nM.
